The values that follow come from ChEMBL document CHEMBL4825702, “5-Aminonaphthalene derivatives as selective nonnucleoside nuclear receptor binding SET domain-protein 2 (NSD2) inhibitors for the treatment of multiple myeloma” (Eur J Med Chem, 2021).

The subject of data set [1] is RS4-11. Briefly: Antitumor activity against human RS4-11 cells xenografted in SCID mouse assessed as tumor growth inhibition at 25 mg/kg, ip qd administered consecutively for 21 days relative to control. As to conditions: RS4-11, ip, 504 h, read-out: TGI.
In data set [2] the target is Protein arginine N-methyltransferase 5 (Homo sapiens, UniProt O14744). Briefly: Inhibition of PRMT5 (unknown origin) using SAM as substrate preincubated for 10 mins followed by substrate addition measured after 4 hrs by AlphaLISA method. In general terms: Bead proximity is the source of the signal in Alpha formats.
Data set [3] has as its system KMS-11. Briefly: Antiproliferative activity against human KMS-11 cells assessed as reduction in cell viability at 1 to 100 uM by CCK8 assay. Type of data set: functional, cell-based. As to conditions: dose 1-100 µM, time 6.0 day, TDE = time-dependent effect. (In general: Tetrazolium assays rely on reduction of a dye to a coloured formazan, in cell work by metabolically active cells.)

Data set [4] has as its system KMS-11. Briefly: cells. As to conditions: Homo sapiens, KMS-11, 72 h, read-out: Activity.
In data set [5] the target is T1, Histone-lysine N-methyltransferase NSD2 (Homo sapiens, UniProt O96028).
T1 sequence (O96028 whole entry): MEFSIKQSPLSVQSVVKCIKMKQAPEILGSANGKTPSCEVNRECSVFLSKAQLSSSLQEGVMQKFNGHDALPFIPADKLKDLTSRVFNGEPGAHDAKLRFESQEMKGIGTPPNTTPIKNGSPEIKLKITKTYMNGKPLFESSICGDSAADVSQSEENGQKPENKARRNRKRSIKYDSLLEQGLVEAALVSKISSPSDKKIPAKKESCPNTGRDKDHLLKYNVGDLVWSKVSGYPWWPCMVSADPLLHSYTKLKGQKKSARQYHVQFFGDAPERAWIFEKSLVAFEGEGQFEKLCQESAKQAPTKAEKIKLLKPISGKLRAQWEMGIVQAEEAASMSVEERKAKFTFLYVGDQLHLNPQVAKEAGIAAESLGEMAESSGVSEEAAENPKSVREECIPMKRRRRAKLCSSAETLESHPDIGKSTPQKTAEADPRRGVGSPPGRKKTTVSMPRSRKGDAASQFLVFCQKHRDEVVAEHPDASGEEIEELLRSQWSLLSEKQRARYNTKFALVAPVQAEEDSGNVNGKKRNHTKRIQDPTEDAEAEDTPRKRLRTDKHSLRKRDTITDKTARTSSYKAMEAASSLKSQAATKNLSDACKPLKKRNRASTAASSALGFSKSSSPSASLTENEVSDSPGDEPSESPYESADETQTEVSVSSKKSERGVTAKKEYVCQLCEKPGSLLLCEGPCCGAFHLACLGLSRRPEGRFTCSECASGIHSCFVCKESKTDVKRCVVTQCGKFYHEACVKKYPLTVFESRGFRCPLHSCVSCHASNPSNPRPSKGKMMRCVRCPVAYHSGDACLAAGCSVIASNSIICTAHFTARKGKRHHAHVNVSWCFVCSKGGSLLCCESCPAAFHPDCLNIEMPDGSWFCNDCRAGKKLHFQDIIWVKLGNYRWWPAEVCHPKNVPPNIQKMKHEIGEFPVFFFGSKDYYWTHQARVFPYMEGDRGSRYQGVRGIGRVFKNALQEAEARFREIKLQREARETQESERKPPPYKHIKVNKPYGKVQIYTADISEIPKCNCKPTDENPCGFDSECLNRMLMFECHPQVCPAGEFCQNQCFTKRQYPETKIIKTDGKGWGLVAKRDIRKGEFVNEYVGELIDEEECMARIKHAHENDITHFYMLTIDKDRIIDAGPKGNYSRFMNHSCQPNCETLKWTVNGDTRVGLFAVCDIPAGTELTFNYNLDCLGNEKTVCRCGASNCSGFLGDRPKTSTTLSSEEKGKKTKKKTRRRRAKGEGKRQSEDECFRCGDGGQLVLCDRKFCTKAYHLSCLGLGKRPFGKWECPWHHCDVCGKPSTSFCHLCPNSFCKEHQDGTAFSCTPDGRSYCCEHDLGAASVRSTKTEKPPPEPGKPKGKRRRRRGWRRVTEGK
Briefly: Inhibition of recombinant human N-terminal GST-tagged NSD2 CD (941 to 1240 residues) expressed in Escherichia coli using SAM as substrate in presence of nucleosomes by AlphaLISA method.

A further data set has as its system MV4-11. The data set is described as follows: Induction of cell cycle arrest in human MV4-11 cells assessed as G0/G1 phase incubated for 72 hrs by ribonucleaseA/propidium iodide staining based flow cytometry analysis. Format: functional. In a few lines: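 Cell cycle by PI: cells exposed for 72 h at 5 and 10 µM vs vehicle, washed twice, fixed overnight in pre-cooled 70% ethanol, then stained 45 min at room temperature with ribonuclease A and PI. Acquired on FACSCanto and phase fractions modelled.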
In general terms: Flow cytometry measures light scatter and fluorescence of single cells or particles in a stream.

The nature of data set [6]: Tmax in CD-1 mouse at 2 mg/kg, ip measured up to 24 hrs by LC-MS/MS. Type of data set: ADME, organism-based. Conditions: in vivo. In a few lines:
(§1)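 CD-1 mice dosed at 2 mg/kg i.p. or i.v., n = 3 per group. Blood sampled at 0, 0.083, 0.25, 0.5, 1, 2, 4, 6, 8 and 24 h and spun for plasma. Internal standard added, deproteinized with methanol/acetonitrile (1:1), supernatant diluted and analysed by LC/MS/MS.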

For a further data set, the system named is MOLT-4. Briefly: Antiproliferative activity against human MOLT-4 cells assessed as reduction in cell viability incubated for 6 days by CCK8 assay.
For another data set, the system named is HL-60. The data set is described as follows: Antiproliferative activity against human HL-60 cells assessed as reduction in cell viability incubated for 6 days by CCK8 assay.
Data set [7] has as its target Ras-related protein R-Ras2 (Homo sapiens) (UniProt P62070). Briefly: Inhibition of RRAS2 transcriptional activity in human KMS-11 cells assessed as reduction in H3K36 methylation at 10 uM measured after 72 hrs by chip q-PCR analysis. Type of data set: cell-based. In a few lines:
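KMS11 cells treated with test agent or DMSO. ChIP with magnetic-bead enzymatic chromatin IP kit using anti-H3K36me2, anti-histone H3 and IgG control antibodies. H3K36me2 quantified by qPCR with primers spanning the promoter regions of TGFA, MET, PAK1 and RRAS2.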

The next data set has as its system OCI-AML-5. The data set is described as follows: Antiproliferative activity against human OCI-AML5 cells assessed as reduction in cell viability incubated for 6 days by CCK8 assay.
Data set [8] can be described thus: MRT in CD-1 mouse at 2 mg/kg, ip measured up to 24 hrs by LC-MS/MS. Format: ADME, organism-based. Conditions: in vivo. In a few lines:
as §1

For data set [9], the system named is KMS-11. The data set is described as follows: Induction of apoptosis in human KMS-11 cells incubated for 72 hrs by annexin-V/FITC and propidium iodide staining based flow cytometry analysis. As to conditions: dose 5-10 µM. Format: functional, cell-based.
Data set [10] has as its system RS4-11. Briefly: Antiproliferative activity against human RS4-11 cells assessed as reduction in cell viability at 1 to 100 uM by CCK8 assay. Type of data set: functional, cell-based. As to conditions: dose 1-100 µM, time 6.0 day, TDE = time-dependent effect.
In a further data set the test system is RPMI-8226. The data set is described as follows: Antiproliferative activity against human RPMI-8226 cells assessed as reduction in cell viability incubated for 6 days by CCK8 assay.
Data set [11] in a line: Inhibition of PAK1 transcriptional activity in human KMS-11 cells assessed as reduction in H3K36 methylation at 10 uM measured after 72 hrs by chip q-PCR analysis.

Active and inactive are the calls of the source. No cut-off for these calls is given here.

Sequence of Ras-related protein R-Ras2 (Homo sapiens) (P62070 whole entry): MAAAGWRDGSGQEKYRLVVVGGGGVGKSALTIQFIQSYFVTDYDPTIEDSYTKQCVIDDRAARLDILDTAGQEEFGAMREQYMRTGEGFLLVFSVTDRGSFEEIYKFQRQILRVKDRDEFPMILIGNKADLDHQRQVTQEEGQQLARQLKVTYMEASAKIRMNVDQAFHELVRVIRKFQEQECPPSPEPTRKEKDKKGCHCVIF
Sequence of Protein arginine N-methyltransferase 5 (O14744 whole entry): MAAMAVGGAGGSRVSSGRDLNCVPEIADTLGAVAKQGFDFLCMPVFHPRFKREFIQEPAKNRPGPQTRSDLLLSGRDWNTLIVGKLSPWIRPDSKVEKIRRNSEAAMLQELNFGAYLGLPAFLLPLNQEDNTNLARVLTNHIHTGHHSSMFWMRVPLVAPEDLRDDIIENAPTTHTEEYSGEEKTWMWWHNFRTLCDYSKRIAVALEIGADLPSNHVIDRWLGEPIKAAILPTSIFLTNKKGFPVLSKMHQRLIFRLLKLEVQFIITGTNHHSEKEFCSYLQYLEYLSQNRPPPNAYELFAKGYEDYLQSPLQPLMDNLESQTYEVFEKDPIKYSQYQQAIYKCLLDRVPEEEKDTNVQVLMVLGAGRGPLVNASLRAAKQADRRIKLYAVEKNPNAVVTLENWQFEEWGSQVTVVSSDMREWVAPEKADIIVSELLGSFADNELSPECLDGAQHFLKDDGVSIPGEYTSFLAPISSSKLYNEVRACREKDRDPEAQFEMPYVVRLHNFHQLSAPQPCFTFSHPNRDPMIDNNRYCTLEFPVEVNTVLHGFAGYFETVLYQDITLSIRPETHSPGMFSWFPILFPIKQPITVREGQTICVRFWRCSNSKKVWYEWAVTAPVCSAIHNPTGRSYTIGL

Usually IC50 stands for the midpoint of a concentration-inhibition curve. In general, Tmax refers to the time from dosing to the highest level. The term MRT denotes the average time that molecules of a dose stay in the body. For the compound `Cl.Nc1cccc2c(S(=O)(=O)NCc3ccccc3)cccc12`, the inhibition in vivo at 25 mg/kg in the data set with RS4-11 [1] came out at 43.6%. The IC50 in data set [2] was more than 20 µM; in data set [5], 2700 nM. Further, the Activity entry with KMS-11 [3] is “Tde”; in the data set on KMS-11 [9], “Dose-Dependent Effect”; in the data set on RS4-11 [10], “Tde”. Moreover, in the data set on KMS-11 [4], the viability at 5 µM came out at 58.7%. Also, the outcome with MV4-11 was inactive. In addition, the Tmax in [6] came to 4.98 min. Besides, the outcome with MOLT-4, in the data set with HL-60, in the data set with OCI-AML-5 and in the data set with RPMI-8226 was Active. The inhibition result in [7] and in [11] was “Active” in each case. Besides, in [8], the MRT worked out at 31.9 min.
